Screening results: PubChem, The Scripps Research Institute Molecular Screening Center
Only some compounds are listed: those with a hit (about 4.3% of all), similar ones and a draw of the others.
GalR3 antagonist: antagonists of human GalR3. HEK293 GalR3-CNG cAMP membrane potential fluorescence; galR3 body fused to GalR1 C-terminus. inhibition, % at 3 µM. 0.44% of 360,000 active. AID 651719;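 active = inhibition above the screen-wide average plus 3 SD, cut at about 13% in these data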;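 note: forskolin and galanin both at EC90 stimulate the cells; cAMP rise reported by CNG channel membrane potential dye signal; 0% = forskolin plus galanin with DMSO and 100% = forskolin alone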
Target sequence (O60755 1-299 limits assumed): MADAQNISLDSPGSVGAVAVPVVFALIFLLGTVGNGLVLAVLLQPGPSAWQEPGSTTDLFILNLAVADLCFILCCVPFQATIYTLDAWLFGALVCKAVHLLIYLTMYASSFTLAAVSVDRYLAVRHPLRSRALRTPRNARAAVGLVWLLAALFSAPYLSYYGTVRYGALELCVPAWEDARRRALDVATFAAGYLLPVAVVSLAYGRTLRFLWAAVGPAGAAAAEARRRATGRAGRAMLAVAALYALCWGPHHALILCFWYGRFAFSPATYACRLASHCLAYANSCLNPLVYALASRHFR
OX1R antag-1: blocks the human orexin 1 receptor. 0.43% of 330,000 active. CHO/OX1R cells, Fluo-8 calcium fluorescence, orexin A. AID 434989. inhibition, % at 5 µM. O43613;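 active = inhibition above its plate's threshold, mean inhibition of all tested compounds on the plate plus 3 SD, cut at about 37% in these data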;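 note: 0% = orexin A challenge wells and 100% = SB-334867-A antagonist wells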
CHO parental Ca: counter-screen: ATP calcium response change in parental CHO cells. inhibition, % at 5.6 µM. 0.63% of 330,000 active. parental CHO-K1, ATP-induced calcium, Fluo-8 fluorescence;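 active = inhibition above that plate's mean sample inhibition plus 3 SD, cut at about 26% in these data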;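 note: 0% = ATP-challenged DMSO wells and 100% = DMSO wells without ATP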
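Test system: parental CHO cells; detection: calcium-sensitive Fluo-8 fluorescence; evaluation: percent inhibition of calcium signal; also added: ATP as calcium-mobilizing challenge; repeats: one well per compound; control set: ATP-challenged DMSO wells low, unchallenged DMSO wells high; compound: single nominal dose of 5.6 µM per compound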
TAAR1 agonist: human TAAR1 agonism; activation, % at 3 µM; 0.99% of 360,000 active; CHO RD-HGA16 TAAR1, Fluo-8 calcium fluorescence; vehicle wells 0%, saturating PEA agonist 100%; Q96RJ0; AID 624467;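 active = activation above the mean activation of all test compounds in the run plus 3 SD, cut at about 38% in these data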
Target sequence (Q96RJ0 whole entry, looked up): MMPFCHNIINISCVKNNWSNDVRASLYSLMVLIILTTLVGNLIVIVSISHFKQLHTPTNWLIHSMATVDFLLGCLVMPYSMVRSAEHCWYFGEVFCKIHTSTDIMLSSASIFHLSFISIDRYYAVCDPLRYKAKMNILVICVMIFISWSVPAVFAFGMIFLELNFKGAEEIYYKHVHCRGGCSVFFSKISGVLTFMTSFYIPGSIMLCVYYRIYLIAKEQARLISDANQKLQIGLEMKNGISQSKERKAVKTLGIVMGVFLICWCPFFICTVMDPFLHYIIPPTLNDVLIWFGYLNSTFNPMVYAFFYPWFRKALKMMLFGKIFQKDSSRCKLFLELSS
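Repeats: no replicates (n 1) | Material: CHO-derived RD-HGA16 cells with stable Gα16 and human TAAR1 | Technique: Kinetic Fluo-8 calcium fluorescence | Schedule: 17-24 h seeding, 75 min 37 °C dye, 30 min RT | Evaluation: % activation from peak over basal fluorescence ratio, DMSO-to-PEA scaled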
TAAR1 antagonist: antagonists of human TAAR1; Q96RJ0; CHO RD-HGA16 TAAR1, Fluo-8 calcium fluorescence, antagonist; inhibition, % at 3 µM; 1.5% of 360,000 active; AID 624466;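 active = inhibition above a per-plate cutoff, the mean inhibition of test compounds on that plate plus 3 SD, cut at about 49% in these data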;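 note: 0% = DMSO plus EC80 beta-PEA response and 100% = DMSO alone without agonist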
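Material: RD-HGA16 CHO cells with stable hTAAR1 and Gα16; Dosing: single nominal final test compound concentration of 3 µM; Schedule: seeding 17-24 h prior, 75-min 37 °C, 30-min RT dye loading; Detection: kinetic Fluo-8 calcium fluorescence measurement; Measure: % inhibition from peak post-agonist over basal fluorescence ratio; Benchmarks: vehicle and agonist controls.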
OX1R antag-2: antagonists of human orexin 1 receptor (OX1R); O43613; inhibition, % at 6.6 µM; OX1R-expressing cells, FRET antagonist read-out; 1.8% of 330,000 active; in the data active = inhibition mostly above about 38%, no sharp cut-off; inactive = mostly below about 40%;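 note: 0% = agonist challenge alone and 100% = reference antagonist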
Numbers without * were called inactive; x = no result given.

SMILES	GalR3 antagonist	OX1R antag-1	CHO parental Ca	TAAR1 agonist	TAAR1 antagonist	OX1R antag-2
O=C(CSc1cn(CCNC(=O)c2cccs2)c2ccccc12)NC1CCCCC1	x	-14.5	-5.0	0.5	32.3	41.1*
O=C(N/C(=C\c1ccc([N+](=O)[O-])cc1)C(=O)N1CCCCC1)c1ccccc1	-3.5	-23.3	-6.6	4.3	-13.5	74.8*
CCc1cccc(C)c1NC(=O)c1cc(-c2ccncc2)nc2ccccc12	-3.8	x	x	9.1	49.2*	x
Cc1ccc(CN2C(=O)C(F)(F)Oc3ccccc32)cc1	-2.4	x	x	-1.1	-7.3	x
COc1cccc(Nc2nc(C(N)Cc3ccc(Cl)cc3)cs2)n1 (stereo not drawn)	-7.8	x	x	64.5*	55.2*	x
O=S(=O)(NCC(Nc1ccccc1)c1ccccc1)c1ccc(Cl)cc1 (stereo not drawn)	-0.7	8.6	-16.5	-1.1	51.3*	20.6
CC[C@H](C)[C@@H](CO)NC(=O)[C@H]1O[C@@H](n2ccc(=O)[nH]c2=O)[C@H](O)[C@@H]1O	-5.3	x	x	0.8	-5.4	x
O=C(Cn1ncc2ccccc2c1=O)Nc1cccc(C(F)(F)F)c1	-7.4	x	x	0.8	-4.4	x
Cc1ccc(N2CC(C(=O)Nc3nnc(SCC(N)=O)s3)CC2=O)cc1 (stereo not drawn)	2.4	-8.8	-7.5	0.2	-13.6	17.1
O=[N+]([O-])c1cc(-c2ccc(/C=N\n3cnnc3)o2)cc([N+](=O)[O-])c1	-6.9	-13.7	-8.8	-0.7	-1.9	69.3*
Cc1onc(C(=O)NC2CCCCC2)c1[N+](=O)[O-]	x	-13.3	2.5	x	x	7.1
CCOC(=O)c1c(-c2ccccc2)csc1NC(=O)CSc1nc(C)cc(C)n1	-7.1	-4.3	36.5*	2.3	22.9	36.0
CC(NCc1ccc(S(N)(=O)=O)cc1)C(=O)Nc1ccc([N+](=O)[O-])cc1Cl (stereo not drawn)	-3.2	-5.3	-2.7	0.3	1.6	65.7*
Cc1cccc(-n2c(SCC(=O)NCc3ccc4c(c3)OCO4)nc3ccccc3c2=O)c1	-4.7	-11.2	-10.1	1.2	13.5	40.0*
COC(=O)C1=C(C)N(Cc2cccc(C(F)(F)F)c2)C(=NCc2ccccc2C(F)(F)F)NC1c1cccc(C(F)(F)F)c1 (stereo not drawn)	-0.6	x	x	2.8	-18.6	x
COc1ccc2c(c1)Cc1sc(NC(=O)c3cccs3)nc1-2	-5.3	-5.4	-20.6	7.3	0.7	67.9*
O=C(NCCc1cn2ccccc2n1)c1cc(COc2ccc3ncccc3c2)on1	-1.6	46.6*	46.7*	21.4	86.7*	64.6*
Cc1ccc(Sc2ccc(S(=O)(=O)Nc3ccc(C(=O)O)cc3)cc2)cc1C	-3.5	42.4	47.9*	20.9	56.5*	5.9
CC(C)CN(C(=O)COC(=O)C12CC3CC(CC(C3)C1)C2)c1c(N)n(Cc2ccccc2)c(=O)[nH]c1=O	-5.6	-21.3	-24.1	4.0	1.8	11.7
COc1ccc(OC)c(NC(=O)c2cnc(Nc3ccccc3OC)c3ccccc23)c1	9.0	18.1	-33.6	6.1	-1.3	68.1*
CCOC(=O)N1CCN(C(=O)C[C@@H]2C[C@@]3(C(=O)OC)CC(C)(C)CC=C3N(CCc3ccc(OC)c(OC)c3)C2=O)CC1	-5.3	x	x	2.1	11.0	x
COc1ccc(/C=C2\CN(Cc3ccccc3)C/C(=C\c3ccc(OC)cc3OC)C2=O)c(OC)c1	7.8	-23.8	1.1	13.3	57.3*	2.0
CCN(CC(=O)Nc1c(F)cccc1F)C(=O)CNC(=O)c1ccco1	4.2	1.2	-6.5	2.4	-9.9	16.6
Cn1c(=O)c2[nH]c(COc3ccc(C(C)(C)C)cc3)nc2n(C)c1=O	x	46.2*	53.9*	x	x	36.4
Cc1cccc(NC(=O)C2CCN(S(=O)(=O)c3cccc4nsnc34)CC2)n1	-2.4	-9.0	-0.1	7.5	12.8	63.6
SMILES	GalR3 antagonist	OX1R antag-1	CHO parental Ca	TAAR1 agonist	TAAR1 antagonist	OX1R antag-2
O=C1c2ccc([N+](=O)[O-])cc2C(=O)N1CNc1ccccn1	-1.4	-5.7	13.5	2.1	-12.7	61.3*
S=c1[nH]nc2sc3ccccc3n12	0.2	x	x	0.3	-2.7	x
O=C(Oc1ccc(/C=N/Nc2ccccc2)cc1)c1ccccc1	-0.8	-18.8	-16.6	-0.5	-10.1	23.9
COc1ccc(CN=C(Nc2ccccc2)SC2CC(=O)N(C)C2=O)cc1 (stereo not drawn)	1.4	-11.6	-3.3	10.9	-3.6	9.6
O=C(NCC(c1ccco1)N1CCCC1)c1ccc(S(=O)(=O)Nc2ccc(F)cc2)cc1 (stereo not drawn)	-6.4	12.4	-5.9	40.0*	-6.6	13.4
CC(C)c1ccc(CC(=O)N2CCC2(C)C(=O)NCc2cccc3ccccc23)cc1 (stereo not drawn)	-2.4	x	x	6.5	36.3	x
O=S(=O)(NCc1ccc2c(c1)OCO2)c1ccc2c(c1)oc1ccccc12	-11.3	18.8	-8.9	0.3	6.3	44.0*
Cc1ccccc1OCC(=O)NCCCNC(=O)c1ccncc1	-8.3	-7.5	-0.5	-3.1	-16.4	3.5
O=C(Nc1ccc2nsnc2c1)c1cccs1	-1.4	-13.4	-6.4	14.5	13.4	19.5
O=C(COC(=O)c1ccc(Br)o1)Nc1ncc([N+](=O)[O-])s1	-7.6	12.1	12.8	25.1	-14.3	41.2*
CCOc1cc(CNCCc2ccc(S(N)(=O)=O)cc2)ccc1OCc1ccccc1	-7.6	6.2	12.8	16.4	14.6	4.1
CN(C)c1ccc(N=Nc2ccccc2C(=O)OCC(=O)N2CCCC2)cc1	-3.6	-24.7	-16.3	4.1	-4.4	29.2
O=C1Nc2ccc3sc4ccccc4c3c2C1=O	8.9	0.2	-7.9	-1.6	-8.7	64.9*
Cc1cc(NC(=O)NC(=O)c2ccccc2NC(=O)C(C)N)ccc1Oc1ncc(Br)cn1 (stereo not drawn)	-7.1	x	x	43.5*	-7.3	x
Cn1c(CO)nc2c3ccccc3ccc21	-6.6	-2.4	8.5	-0.3	-9.9	2.6
COc1ccc(-c2cc(C(=O)Nc3c(C)n(C)n(-c4ccccc4)c3=O)c3ccccc3n2)cc1OC	-6.4	-14.6	-11.0	16.8	54.6*	5.9
CC(=O)Nc1cccc(C(=O)N/N=C/c2ccc(F)cc2)c1	-4.2	-0.1	-1.6	0.9	4.4	20.1
CCOC(=O)C1CCCN(S(=O)(=O)c2cc(C(=O)OC)n(C)c2)C1 (stereo not drawn)	1.3	-1.9	26.2*	2.8	5.6	4.3
COc1ccccc1CN1CC(C(=O)NCCN(C)CCc2ccccc2)CCC1=O (stereo not drawn)	-2.6	-1.0	-14.2	38.8*	-23.6	-1.7
CCn1c(=NC(=O)c2ccc(N3C(=O)CCC3=O)cc2)sc2c(OC)ccc(OC)c21	x	-30.0	-19.7	0.3	46.6	13.2
